Tests used:
[1] = test system: H1299 cells with deleted p53; experiment: Caspase-Glo 3/7 assay in H1299 cells; format: cell-based, human; settings: 20 μM, 24 h
Outline: (§1)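 Human lung cancer cells, H460 (wild-type p53) and H1299 (p53 deleted), were exposed for 24 h to test compound at 20 μM. Controls were DMSO, a negative-control compound (20 μM) and a known MDM2 inhibitor as positive control (20 μM). Caspase 3/7 activity was then measured with the Caspase-Glo 3/7 assay kit.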

[2] = test system: H460 cells with wild type p53; experiment: Caspase-Glo 3/7 assay in H460 cells; format: cell-based, human; settings: 20 μM, 24 h
Outline: as §1

Compound: CC(C)(C)C[C@H]1N[C@@H](C(=O)NCCN2CCOCC2)[C@H](c2cccc(Cl)c2F)[C@@]12C(=O)Nc1cc(Cl)ccc12 [MI-63]
- effect on caspase 3/7 activity [1]: no effect
- induction of caspase 3/7 activity [2]: ~5 fold
